{"source": "ChEMBL document CHEMBL1151760", "about": "“Novel high-affinity and selective biaromatic 4-substituted gamma-hydroxybutyric acid (GHB) analogues as GHB ligands: design, synthesis, and binding studies” (J Med Chem, 2008)", "key": {"[1]": {"target": "GHB high-affinity binding site (Rattus norvegicus)", "assay": "Displacement of [3H]NCS-382 from GHB high-affinity binding site in rat brain homogenate"}, "[2]": {"assay": "Displacement of [3H]muscimol from GABAA receptor in rat brain synaptic membranes", "type": "cell membranes, Membrane", "how_it_was_run": "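Washed synaptic membranes from adult male Sprague-Dawley rat cortex and central hemispheres in 50 mM Tris-HCl pH 7.4. 100 µg protein was incubated with 5 nM [3H]muscimol and 0.1 mM displacer at 0 °C for 60 min. Nonspecific binding was set with 1 mM GABA. Bound counts were read by filtration and scintillation. Triplicates, at least two independent experiments.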"}, "[3]": {"assay": "Displacement of [3H]GABA from GABAB receptor in rat brain synaptic membranes", "type": "cell membranes, Membrane", "how_it_was_run": "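Adult male Sprague-Dawley rat cortex and central hemisphere synaptic membranes, thawed and washed four times by homogenization in 50 mM Tris-HCl pH 7.4 and 48000g spins at 4 °C. 200 µg protein was incubated with 5 nM [3H]GABA, 40 µM isoguvacine to saturate GABAA sites, and 0.1 mM displacer in Tris-HCl with 2.5 mM CaCl2, pH 7.4, for 45 min at 25 °C. Nonspecific binding was set with 0.1 mM baclofen. Bound counts were read by filtration and scintillation.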"}}, "data": [{"smiles": "O=C(O)CCC(=O)c1ccc(Cc2ccccc2)cc1", "values": [{"measurement": "Ki", "setting": "[1]", "value": 15000, "unit": "nM"}, {"measurement": "pKi", "setting": "[1]", "value": 4.83}]}, {"smiles": "O=C(O)CCC(=O)c1ccc(CCc2ccccc2)cc1", "values": [{"measurement": "Ki", "setting": "[1]", "value": 8800, "unit": "nM"}, {"measurement": "pKi", "setting": "[1]", "value": 5.07}]}, {"smiles": "O=C([O-])CCC(O)c1ccc(/C=C/c2ccccn2)cc1.[Li+]", "note": "(stereo unspecified)", "values": [{"measurement": "Ki", "setting": "[1]", "value": 230, "unit": "nM"}, {"measurement": "pKi", "setting": "[1]", "value": 6.67}]}, {"smiles": "O=C([O-])CCC(O)c1ccc(/C=C/c2cccc(Cl)c2)cc1.[Li+]", "note": "(stereo unspecified)", "values": [{"measurement": "Ki", "setting": "[1]", "value": 79, "unit": "nM"}, {"measurement": "pKi", "setting": "[1]", "value": 7.11}]}, {"smiles": "COc1ccc(/C=C/c2ccc(C(O)CCC(=O)[O-])cc2)cc1.[Li+]", "note": "(stereo unspecified)", "values": [{"measurement": "Ki", "setting": "[1]", "value": 180, "unit": "nM"}, {"measurement": "pKi", "setting": "[1]", "value": 6.75}]}, {"smiles": "O=C([O-])CCC(O)c1ccc(/C=C/c2ccncc2)cc1.[Li+]", "note": "(stereo unspecified)", "values": [{"measurement": "Ki", "setting": "[1]", "value": 340, "unit": "nM"}, {"measurement": "pKi", "setting": "[1]", "value": 6.49}]}, {"smiles": "Cc1ncsc1/C=C/c1ccc(C(O)CCC(=O)[O-])cc1.[Li+]", "note": "(stereo unspecified)", "values": [{"measurement": "Ki", "setting": "[1]", "value": 250, "unit": "nM"}, {"measurement": "pKi", "setting": "[1]", "value": 6.62}]}, {"smiles": "O=C(O)CCCc1ccc(CCc2ccccc2)cc1", "values": [{"measurement": "Ki", "setting": "[1]", "value": 1200, "unit": "nM"}, {"measurement": "pKi", "setting": "[1]", "value": 6.01}]}, {"smiles": "O=C([O-])CCC(O)c1ccc(/C=C/c2ccccc2)cc1.[Li+]", "note": "(stereo unspecified)", "values": [{"measurement": "IC50", "setting": "[2]", "value": "> 100000", "unit": "nM"}, {"measurement": "IC50", "setting": "[3]", "value": "> 100000", "unit": "nM"}, {"measurement": "Ki", "setting": "[1]", "value": 160, "unit": "nM"}, {"measurement": "pKi", "setting": "[1]", "value": 6.79}]}, {"smiles": "O=C([O-])CCC(O)c1ccc(/C=C/c2ccccc2Cl)cc1.[Li+]", "note": "(stereo unspecified)", "values": [{"measurement": "Ki", "setting": "[1]", "value": 54, "unit": "nM"}, {"measurement": "pKi", "setting": "[1]", "value": 7.28}]}, {"smiles": "O=C(O)CCC(=O)c1ccc(Br)cc1", "values": [{"measurement": "Ki", "setting": "[1]", "value": 17000, "unit": "nM"}, {"measurement": "pKi", "setting": "[1]", "value": 4.61}]}, {"smiles": "O=C([O-])CC[C@H](O)c1ccc(OCc2ccccc2I)cc1.[Li+]", "values": [{"measurement": "Ki", "setting": "[1]", "value": 220, "unit": "nM"}, {"measurement": "pKi", "setting": "[1]", "value": 6.66}]}, {"smiles": "O=C(O)CCC(O)c1ccc(OCc2cccc(Br)c2)cc1", "note": "(racemic)", "values": [{"measurement": "Ki", "setting": "[1]", "value": 51, "unit": "nM"}, {"measurement": "pKi", "setting": "[1]", "value": 7.32}]}, {"smiles": "O=C([O-])CCC(O)c1ccc(OCc2ccccc2F)cc1.[Li+]", "note": "(racemic)", "values": [{"measurement": "Ki", "setting": "[1]", "value": 41, "unit": "nM"}, {"measurement": "pKi", "setting": "[1]", "value": 7.39}]}, {"smiles": "O=C([O-])CCC(O)c1ccc(OCc2ccco2)cc1.[Li+]", "note": "(racemic)", "values": [{"measurement": "Ki", "setting": "[1]", "value": 200, "unit": "nM"}, {"measurement": "pKi", "setting": "[1]", "value": 6.72}]}, {"smiles": "O=C([O-])CCC(O)c1ccc(OCc2ccc(Br)cc2)cc1.[Li+]", "note": "(racemic)", "values": [{"measurement": "Ki", "setting": "[1]", "value": 34, "unit": "nM"}, {"measurement": "pKi", "setting": "[1]", "value": 7.48}]}, {"smiles": "O=C([O-])CCC(O)c1ccc(OCc2ccc(F)cc2)cc1.[Li+]", "note": "(racemic)", "values": [{"measurement": "Ki", "setting": "[1]", "value": 93, "unit": "nM"}, {"measurement": "pKi", "setting": "[1]", "value": 7.03}]}, {"smiles": "O=C([O-])CCC(O)c1ccc(OCc2cccs2)cc1.[Li+]", "note": "(racemic)", "values": [{"measurement": "Ki", "setting": "[1]", "value": 96, "unit": "nM"}, {"measurement": "pKi", "setting": "[1]", "value": 7.03}]}, {"smiles": "O=C([O-])CCC(O)c1ccc(OCc2cccc(F)c2)cc1.[Li+]", "note": "(racemic)", "values": [{"measurement": "Ki", "setting": "[1]", "value": 63, "unit": "nM"}, {"measurement": "pKi", "setting": "[1]", "value": 7.22}]}, {"smiles": "O=C([O-])CCC(O)c1ccc(-c2ccccc2)cc1.[Li+]", "note": "(racemic)", "values": [{"measurement": "Ki", "setting": "[1]", "value": 440, "unit": "nM"}, {"measurement": "pKi", "setting": "[1]", "value": 6.36}]}, {"smiles": "O=C([O-])CCC(O)c1ccc(Cc2ccccc2)cc1.[Li+]", "note": "(racemic)", "values": [{"measurement": "Ki", "setting": "[1]", "value": 120, "unit": "nM"}, {"measurement": "pKi", "setting": "[1]", "value": 6.94}]}, {"smiles": "O=C([O-])CCC(O)c1ccc(CCc2ccccc2)cc1.[Li+]", "note": "(racemic)", "values": [{"measurement": "IC50", "setting": "[2]", "value": "> 100000", "unit": "nM"}, {"measurement": "IC50", "setting": "[3]", "value": "> 100000", "unit": "nM"}, {"measurement": "Ki", "setting": "[1]", "value": 75, "unit": "nM"}, {"measurement": "pKi", "setting": "[1]", "value": 7.13}]}, {"smiles": "O=C([O-])CCC(O)c1ccc(OCc2ccccc2Br)cc1.[Li+]", "note": "(racemic)", "values": [{"measurement": "Ki", "setting": "[1]", "value": 53, "unit": "nM"}, {"measurement": "pKi", "setting": "[1]", "value": 7.28}]}, {"smiles": "O=C([O-])CCC(O)c1ccc(OCc2ccccc2)cc1.[Li+]", "note": "(racemic)", "values": [{"measurement": "IC50", "setting": "[2]", "value": "> 100000", "unit": "nM"}, {"measurement": "IC50", "setting": "[3]", "value": "> 100000", "unit": "nM"}, {"measurement": "Ki", "setting": "[1]", "value": 110, "unit": "nM"}, {"measurement": "pKi", "setting": "[1]", "value": 6.96}]}, {"smiles": "O=C([O-])CCC(O)c1ccc(OCc2cccc(I)c2)cc1.[Li+]", "note": "(racemic)", "values": [{"measurement": "Ki", "setting": "[1]", "value": 75, "unit": "nM"}, {"measurement": "pKi", "setting": "[1]", "value": 7.12}]}, {"smiles": "O=C([O-])CCC(O)c1ccc(OCc2ccc(I)cc2)cc1.[Li+]", "note": "(racemic)", "values": [{"measurement": "Ki", "setting": "[1]", "value": 62, "unit": "nM"}, {"measurement": "pKi", "setting": "[1]", "value": 7.21}]}, {"smiles": "O=C([O-])CCC(O)c1ccc(OCc2ccccc2I)cc1.[Li+]", "note": "(racemic)", "values": [{"measurement": "IC50", "setting": "[2]", "value": "> 100000", "unit": "nM"}, {"measurement": "IC50", "setting": "[3]", "value": "> 100000", "unit": "nM"}, {"measurement": "Ki", "setting": "[1]", "value": 60, "unit": "nM"}, {"measurement": "pKi", "setting": "[1]", "value": 7.22}]}, {"smiles": "O=C([O-])CC[C@@H](O)c1ccc(OCc2ccccc2I)cc1.[Li+]", "note": "(racemic)", "values": [{"measurement": "Ki", "setting": "[1]", "value": 22, "unit": "nM"}, {"measurement": "pKi", "setting": "[1]", "value": 7.68}]}, {"smiles": "O=C([O-])CCC(O)c1ccc(Br)cc1.[Li+]", "note": "(racemic)", "values": [{"measurement": "Ki", "setting": "[1]", "value": 1100, "unit": "nM"}, {"measurement": "pKi", "setting": "[1]", "value": 5.96}]}]}
